Measurements gathered from unrelated publications.
Each line is one published result; the experiments were not run side by side.
Cell line: MCF7
Read-out: cell growth or viability

Structure (SMILES) | technique | time | IC50 [µM]
Cc1nc(Nc2ccc3c(c2)/C(=C/c2ccccc2)C(=O)N3C)c2ccccc2n1 | MTT | – | 28.8
Cc1ccccc1NC(=O)C=Cc1ccc(O)c(O)c1 | MTT | – | 44.5
CCNCCCn1c2c(c3cc(OC)c(OC)cc3c1=O)C(=O)c1cc3c(nc1-2)OCO3 | – | 72 h | 0.262
Cc1nc(Nc2ccc3c(c2)CC(=O)N3)c2ccccc2n1 | MTT | – | 31.3
COc1ccc(-c2cc(-c3cc(OC)ccc3OC)c3c(=O)n(C)c(=O)n(C)c3n2)cc1 | MTT | 48 h | 19.8
O=C(C=Cc1ccc(O)c(O)c1)OCc1ccccc1 | MTT | – | 85.2
COc1ccc(-c2cc(-c3cccc(Br)c3)c3c(=O)n(C)c(=O)n(C)c3n2)cc1 | MTT | 48 h | 13.5
O=C(CCn1c(=O)ccc2ccccc21)N1CCOCC1 | MTT | 48 h | 9.77
O=c1nc(-c2ccc(Nc3nnc(-c4ccc(Cl)cc4)c4ccccc34)cc2)cc(-c2ccccc2)[nH]1 | MTT | 72 h | 0.16
Cc1ccc(-c2cc(-c3ccc(N(C)C)cc3)c3c(=O)n(C)c(=O)n(C)c3n2)cc1 | MTT | 48 h | 15.8
Nc1ccccc1OC(=O)C=Cc1ccc(O)c(O)c1 | MTT | – | 22.3
Cc1nc(Nc2ccc3c(c2)C(C)(C)C(=O)N3C)c2ccccc2n1 | MTT | – | 36.3
COc1cc2c3c(n(CCCNCCO)c(=O)c2cc1OC)-c1nc2c(cc1C3=O)OCO2 | – | 72 h | 0.369
COc1ccc(-c2cc(-c3c(OC)cccc3OC)c3c(=O)n(C)c(=O)n(C)c3n2)cc1 | MTT | 48 h | 11.3
Cc1nc(N(Cc2ccccc2)c2ccc3c(c2)/C(=C/c2ccccc2)C(=O)N3Cc2ccccc2)c2ccccc2n1 (mixture of isomers) | MTT | – | 0.89
CC(C)CS(=O)(=O)NCc1cccc(-c2ccc3c(NC(=O)CC4CC4)n[nH]c3c2)c1 | ATP luminescence | 48 h | 42
COc1ccc(-c2cc(-c3c(OC)cccc3OC)c3c(=O)[nH]c(=O)[nH]c3n2)cc1 | MTT | 48 h | 32.3
Cc1nc(Nc2ccc3c(c2)/C(=C/c2ccccc2C)C(=O)N3)c2ccccc2n1 | MTT | – | > 50
Cc1nc2ccc(CN(C)c3ccc(C(=O)N[C@@H](CCC(=O)O)C(=O)O)s3)cc2c(=O)[nH]1 | MTT | 48 h | 1.98
Cc1nc(NC(=O)N2CCC[C@H]2C(N)=O)sc1-c1ccnc(C(C)(C)C(F)(F)F)c1 | MTT | – | 1.89
